According to ChEMBL document CHEMBL1153955, “Indolylarylsulfones bearing natural and unnatural amino acids. Discovery of potent inhibitors of HIV-1 non-nucleoside wild type and resistant mutant strains reverse transcriptase and coxsackie B4 virus” (J Med Chem, 2009):

Columns and labels:
Human alphaherpesvirus 1 [1] = assay: Antiviral activity against thymidine kinase deficient and acyclovir resistant HSV1 KOS in human HEL cells assessed as protection against virus-induced cytopathicity; type: functional, organism-based; conditions: Human alphaherpesvirus 1, KOS
Sindbis virus = assay: Antiviral activity against Sindbis virus in african green monkey Vero cells assessed as protection against virus-induced cytopathicity; type: functional, organism-based
Outline: (§1)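 Confluent cell monolayers inoculated with 100 CCID₅₀ virus. After 1-2 h adsorption, residual virus removed and cultures incubated with varying compound concentrations. Cytopathicity scored once it reached completion in untreated infected controls. EC₅₀ = dose reducing virus-induced cytopathogenicity by 50%.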

[2] = target: Human immunodeficiency virus type 1 reverse transcriptase (Human immunodeficiency virus 1, UniProt Q72547); assay: Inhibition of HIV1 reverse transcriptase p66/p51; conditions: read-out: IC50
Influenza B virus [3] = assay: Antiviral activity against influenza B virus in MDCK cells assessed as reduction of virus-induced cytopathicity by visual cytopathic effect scoring method; type: functional, organism-based
[4] = target: Human immunodeficiency virus type 1 reverse transcriptase (Human immunodeficiency virus 1, UniProt Q72547, Y181I); assay: Inhibition of HIV1 reverse transcriptase p66/p51 Y181I mutant; conditions: read-out: IC50
Outline: (§2)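 Substrate was 0.5 µg poly(rA)/oligo(dT) 10:1 (0.3 µM 3′-OH ends) with 10 µM [³H]dTTP, at 37 °C. Acid-precipitable radioactivity was counted on GF/C filters after TCA washes.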

Punta Toro virus = assay: Antiviral activity against Punta Toro virus in african green monkey Vero cells assessed as protection against virus-induced cytopathicity; type: functional, organism-based; outline: as §1
[5] = target: Human immunodeficiency virus type 1 reverse transcriptase (Human immunodeficiency virus 1, UniProt Q72547, L100I); assay: Inhibition of HIV1 reverse transcriptase p66/p51 L100I mutant; conditions: read-out: IC50; outline: as §2
[6] = tested on: Vesicular stomatitis virus; assay: Antiviral activity against VSV in human HEL cells assessed as protection against virus-induced cytopathicity; type: functional, organism-based
[7] = tested on: Human immunodeficiency virus 2; assay: Antiviral activity against HIV2 ROD in human CEM cells assessed as protection against virus-induced cytopathicity after 4 days; type: functional, organism-based; conditions: Human immunodeficiency virus 2, ROD, CCRF-CEM, 96 h
Outline: (§3)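 CEM cells (~3 × 10⁵ cells/mL) infected with ~100 CCID₅₀ per mL of HIV-1 (IIIB) or HIV-2 (ROD), then seeded into wells containing compound dilutions. After 4 days at 37 °C, syncytium (giant cell) formation was examined microscopically. EC₅₀ = concentration protecting CEM cells from HIV cytopathicity by 50%.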

Coxsackievirus B4 [8] = assay: Antiviral activity against Coxsackievirus B4 in human HeLa cells assessed as protection against virus-induced cytopathicity; type: functional, organism-based; conditions: Enterovirus B; outline: as §1
[9] = Cytotoxicity against human HEL cells assessed as drug level causing microscopically detectable alteration of normal cell morphology after 3 days; type: cell-based
Influenza A virus [10] = assay: Antiviral activity against influenza H1N1 virus in MDCK cells assessed as reduction of virus-induced cytopathicity by MTS method; type: functional, organism-based; conditions: Influenza A virus, H1N1, MDCK
[11] = Cytotoxicity against feline CRFK cells by MTS assay; type: cell-based, Felis catus; conditions: cat
[12] = target: Human immunodeficiency virus type 1 reverse transcriptase (Human immunodeficiency virus 1, UniProt Q72547, K103N); assay: Inhibition of HIV1 reverse transcriptase p66/p51 K103N mutant; conditions: read-out: IC50; outline: as §2
Human alphaherpesvirus 1 [13] = assay: Antiviral activity against HSV1 KOS in human HEL cells assessed as protection against virus-induced cytopathicity; type: functional, organism-based; conditions: Human alphaherpesvirus 1, KOS
[14] = tested on: Vesicular stomatitis virus; assay: Antiviral activity against VSV in human HeLa cells assessed as protection against virus-induced cytopathicity; type: functional, organism-based
[15] = Cytotoxicity against human HeLa cells assessed as drug level causing microscopically detectable alteration of normal cell morphology after 3 days; type: cell-based
Outline: (§4)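 Serial compound dilutions added to confluent HeLa or Vero monolayers. MCC = minimum concentration causing microscopically detectable alteration of cell morphology after 3 days of incubation.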

Influenza A virus [16] = assay: Antiviral activity against influenza H1N1 virus in MDCK cells assessed as reduction of virus-induced cytopathicity by visual cytopathic effect scoring method; type: functional, organism-based
CCRF-CEM = assay: Antiproliferative activity against human CEM cells after 3 days; type: cell-based; conditions: 72 h
Outline: (§5)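 Cells seeded at 5 × 10⁴ to 7.5 × 10⁴ cells/200 µL with or without serial compound dilutions; incubated at 37 °C for 2 days (L1210) or 3 days (Molt4/C8, CEM). Cell numbers counted with a Coulter counter. CC₅₀ = concentration reducing proliferation by 50% versus untreated controls, read from plots of cell number (% of control) against concentration. Means of at least two independent experiments.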

[17] = tested on: Respiratory syncytial virus; assay: Antiviral activity against RSV Long in human HeLa cells assessed as protection against virus-induced cytopathicity; type: functional, organism-based; outline: as §1
Influenza A virus H3N2 [18] = assay: Antiviral activity against influenza H3N2 virus in MDCK cells assessed as reduction of virus-induced cytopathicity by visual cytopathic effect scoring method; type: functional, organism-based
L1210 = assay: Antiproliferative activity against mouse L1210 cells after 2 days; type: cell-based; conditions: L1210, 48 h; outline: as §5
[19] = Cytotoxicity against MDCK cells assessed as drug level causing microscopically detectable alteration of normal cell morphology; type: cell-based, Canis lupus familiaris; conditions: dog
[20] = Antiproliferative activity against human Molt4/C8 cells after 3 days; type: cell-based; conditions: MOLT-4, 72 h; outline: as §5
Feline coronavirus = assay: Antiviral activity against Feline coronavirus in feline […] cells assessed as inhibition of virus-induced cytopathicity; type: functional, organism-based; conditions: Alphacoronavirus 1
Vaccinia virus = assay: Antiviral activity against Vaccinia virus Lederle in human HEL cells assessed as protection against virus-induced cytopathicity; type: functional, organism-based; conditions: Orthopoxvirus vaccinia
Influenza B virus [21] = assay: Antiviral activity against influenza B virus in MDCK cells assessed as reduction of virus-induced cytopathicity by MTS method; type: functional, organism-based
Human alphaherpesvirus 2 = assay: Antiviral activity against HSV2 G in human HEL cells assessed as protection against virus-induced cytopathicity; type: functional, organism-based; conditions: Human alphaherpesvirus 2, strain G; outline: as §1
[22] = Cytotoxicity against african green monkey Vero cells assessed as drug level causing microscopically detectable alteration of normal cell morphology after 3 days; type: cell-based; conditions: chlorocebus sabaeus; outline: as §4
[23] = tested on: Human immunodeficiency virus 1; assay: Antiviral activity against HIV1 3B in human CEM cells assessed as protection against virus-induced cytopathicity after 4 days; type: functional, organism-based; conditions: Human immunodeficiency virus 1, 3B, CCRF-CEM, 96 h; outline: as §3
Influenza A virus H3N2 [24] = assay: Antiviral activity against influenza H3N2 virus in MDCK cells assessed as reduction of virus-induced cytopathicity by MTS method; type: functional, organism-based
Felid alphaherpesvirus 1 = assay: Antiviral activity against Feline herpesvirus in feline […] cells assessed as inhibition of virus-induced cytopathicity; type: functional, organism-based
[25] = tested on: Mammalian orthoreovirus 1; assay: Antiviral activity against Reovirus 1 in african green monkey Vero cells assessed as protection against virus-induced cytopathicity; type: functional, organism-based; conditions: Mammalian orthoreovirus 1, Vero; outline: as §1
Coxsackievirus B4 [26] = assay: Antiviral activity against Coxsackievirus B4 in african green monkey Vero cells assessed as protection against virus-induced cytopathicity; type: functional, organism-based; conditions: Enterovirus B; outline: as §1
Human respirovirus 3 = assay: Antiviral activity against Parainfluenza virus type 3 in african green monkey Vero cells assessed as protection against virus-induced cytopathicity; type: functional, organism-based; conditions: Human respirovirus 3, Vero; outline: as §1
[27] = Cytotoxicity against MDCK cells by MTS assay; type: cell-based, Canis lupus familiaris; conditions: dog

Row | Structure (SMILES) | EC50 (Human alphaherpesvirus 1 [1]) | EC50 (Sindbis virus) | IC50 [2] | EC50 (Influenza B virus [3]) | IC50 [4] | EC50 (Punta Toro virus) | IC50 [5] | EC50 [6] | EC50 [7] | EC50 (Coxsackievirus B4 [8]) | MCC at 72 h [9] | EC50 (Influenza A virus [10]) | CC50 [11] | IC50 [12] | EC50 (Human alphaherpesvirus 1 [13]) | EC50 [14] | MCC at 72 h [15] | EC50 (Influenza A virus [16]) | IC50 (CCRF-CEM) | EC50 [17] | further results
1 | Cc1cc(C)cc(S(=O)(=O)c2c(C(=O)NCCC(N)=O)[nH]c3ccc([N+](=O)[O-])cc23)c1 | > 20 µM | > 100 µM | 0.027 µM | > 20 µM | 5.53 µM | > 100 µM | 0.204 µM | > 20 µM | > 10 µM | > 100 µM | ≥ 20 µM | > 20 µM | > 100 µM | 0.474 µM | > 20 µM | > 100 µM | > 100 µM | > 20 µM | ≥ 500 µM | > 100 µM | EC50 (Influenza A virus H3N2 [18]): > 20 µM; IC50 (L1210): > 500 µM; MCC [19]: 100 µM; IC50 [20]: > 500 µM; EC50 (Feline coronavirus): > 100 µM; EC50 (Vaccinia virus): > 20 µM; EC50 (Influenza B virus [21]): > 20 µM; EC50 (Human alphaherpesvirus 2): > 20 µM; MCC at 72 h [22]: > 100 µM; EC50 [23]: 0.0016 µM; EC50 (Influenza A virus H3N2 [24]): > 20 µM; EC50 (Felid alphaherpesvirus 1): > 100 µM; EC50 [25]: > 100 µM; EC50 (Coxsackievirus B4 [26]): > 100 µM; EC50 (Human respirovirus 3): > 100 µM; CC50 [27]: > 100 µM
2 | Cc1cc(C)cc(S(=O)(=O)c2c(C(=O)NCCC(N)=O)[nH]c3ccc(Br)cc23)c1 | > 4 µM | > 20 µM | 0.086 µM | > 4 µM | 8.57 µM | > 20 µM | 0.169 µM | > 4 µM | 23 µM | 11 µM | 20 µM | > 4 µM | 15.6 µM | 0.42 µM | > 4 µM | > 20 µM | ≥ 20 µM | > 4 µM | 36 µM | ≥ 20 µM | EC50 (Influenza A virus H3N2 [18]): > 4 µM; IC50 (L1210): 46 µM; MCC [19]: 20 µM; IC50 [20]: 25 µM; EC50 (Feline coronavirus): > 4 µM; EC50 (Vaccinia virus): > 4 µM; EC50 (Influenza B virus [21]): > 4 µM; EC50 (Human alphaherpesvirus 2): > 4 µM; MCC at 72 h [22]: 100 µM; EC50 [23]: 0.0011 µM; EC50 (Influenza A virus H3N2 [24]): > 4 µM; EC50 (Felid alphaherpesvirus 1): > 4 µM; EC50 [25]: > 20 µM; EC50 (Coxsackievirus B4 [26]): 16 µM; EC50 (Human respirovirus 3): > 20 µM; CC50 [27]: 8.5 µM
3 | Cc1cc(C)cc(S(=O)(=O)c2c(C(=O)NC(C)CS(N)(=O)=O)[nH]c3ccc([N+](=O)[O-])cc23)c1 (stereo not drawn) | > 20 µM | > 20 µM | 0.028 µM | > 4 µM | 26.2 µM | > 20 µM | 0.364 µM | > 20 µM | > 10 µM | ≥ 20 µM | ≥ 20 µM | > 4 µM | 47.6 µM | 3.28 µM | > 20 µM | ≥ 20 µM | ≥ 20 µM | > 4 µM | 15 µM | > 20 µM | EC50 (Influenza A virus H3N2 [18]): > 4 µM; IC50 (L1210): 20 µM; MCC [19]: 20 µM; IC50 [20]: 11 µM; EC50 (Feline coronavirus): > 20 µM; EC50 (Vaccinia virus): > 20 µM; EC50 (Influenza B virus [21]): > 4 µM; EC50 (Human alphaherpesvirus 2): > 20 µM; MCC at 72 h [22]: ≥ 20 µM; EC50 [23]: 0.0042 µM; EC50 (Influenza A virus H3N2 [24]): > 4 µM; EC50 (Felid alphaherpesvirus 1): > 20 µM; EC50 [25]: > 20 µM; EC50 (Coxsackievirus B4 [26]): ≥ 20 µM; EC50 (Human respirovirus 3): > 20 µM; CC50 [27]: 9.8 µM
